Data: ChEMBL document CHEMBL1127018, “Synthesis and biological activity of spirocyclic benzopyran imidazolone potassium channel openers” (1993)

What was measured:
A10 [1] = experiment: Percent decrease in fluorescence in a membrane potential assay using the A10 cell line derived from embryonic rat aorta at 0.1 uM; assay type: functional
Summary of the method: (§1)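 Postconfluent A10 cells (passage ≤20, grown in DMEM/15% FBS) equilibrated ≥15 min at 37 °C in 5 μM DiBAC₄(3) in EBSS with 20 mM HEPES, pH 7.3. Compound added from 1000X DMSO or water stocks. Fluorescence (ex 488, em 525 nm) imaged every 60 s at 37 °C from a field of about 50 cells and normalized between experiments.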

A10 [2] = experiment: Percent decrease in fluorescence in a membrane potential assay using the A10 cell line derived from embryonic rat aorta at 1.0 uM; assay type: functional; summary of the method: as §1
Rattus norvegicus [3] = experiment: Change in heart rate in beats per minute in anesthetized female rats at a dose of 0.01 mg/kg and a cumulative dose of 0.01 mg/kg; assay type: functional
Summary of the method: (§2)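 Fasted female Sprague-Dawley rats, 200–250 g, anesthetized iv with α-chloralose 40 mg/kg, urethane 20 mg/kg and pentobarbital 20 mg/kg. Femoral vein cannulated for dosing; heart rate taken by tachograph triggered from the arterial pulse. Rectal temperature kept at 36–38 °C. Drug given iv in 20% DMA/saline as four rising bolus steps 20 min apart. ΔHR from pretreatment is the mean of 4–5 rats.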

Rattus norvegicus [4] = experiment: Change in heart rate in beats per minute in anesthetized female rats at a dose of 0.03 mg/kg and a cumulative dose of 0.04 mg/kg; assay type: functional; summary of the method: as §2
Rattus norvegicus [5] = experiment: Change in heart rate in beats per minute in anesthetized female rats at a dose of 0.10 mg/kg and a cumulative dose of 0.14 mg/kg; assay type: functional; summary of the method: as §2
Rattus norvegicus [6] = experiment: Change in mean arterial pressure in anesthetized female rats at a dose of 0.01 mg/kg and a cumulative dose of 0.01 mg/kg; assay type: functional, Artery
Summary of the method: (§3)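 Fasted female Sprague-Dawley rats, 200–250 g, under iv α-chloralose/urethane/pentobarbital anesthesia. Mean arterial pressure recorded continuously through a femoral artery catheter, after 30 min postsurgical equilibration. Compound given iv in 20% DMA/saline as step doses (initial plus three higher) at 20-min intervals. ΔMAP from pretreatment averaged over 4–5 rats per group; vehicle controls pooled n = 6.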

Rattus norvegicus [7] = experiment: Change in mean arterial pressure in anesthetized female rats at a dose of 0.03 mg/kg and a cumulative dose of 0.04 mg/kg; assay type: functional, Artery; summary of the method: as §3
Rattus norvegicus [8] = experiment: Change in mean arterial pressure in anesthetized female rats at a dose of 0.10 mg/kg and a cumulative dose of 0.14 mg/kg; assay type: functional, Artery; summary of the method: as §3
Rattus norvegicus [9] = experiment: Change in mean arterial pressure in anesthetized female rats at a dose of 0.30 mg/kg and a cumulative dose of 0.44 mg/kg; assay type: functional, Artery; summary of the method: as §3
Rattus norvegicus [10] = experiment: Change in heart rate in beats per minute in anesthetized female rats at a dose of 0.30 mg/kg and a cumulative dose of 0.44 mg/kg; assay type: functional; summary of the method: as §2
A10 [11] = experiment: Percent decrease in fluorescence in a membrane potential assay using the A10 cell line derived from embryonic rat aorta at 10.0 uM; assay type: functional; summary of the method: as §1
A10 [12] = experiment: Percent decrease in fluorescence in a membrane potential assay using the A10 cell line derived from embryonic rat aorta at 0.001 uM; assay type: functional; summary of the method: as §1
A10 [13] = experiment: Percent decrease in fluorescence in a membrane potential assay using the A10 cell line derived from embryonic rat aorta at 0.01 uM; assay type: functional; summary of the method: as §1
Rattus norvegicus [14] = experiment: Change in heart rate in beats per minute in anesthetized female rats at a dose of 0.003 mg/kg and a cumulative dose of 0.004 mg/kg; assay type: functional; summary of the method: as §2
Rattus norvegicus [15] = experiment: Change in heart rate in beats per minute in anesthetized female rats at a dose of 0.030 mg/kg and a cumulative dose of 0.044 mg/kg; assay type: functional; summary of the method: as §2
Rattus norvegicus [16] = experiment: Change in mean arterial pressure in anesthetized female rats at a dose of 0.001 mg/kg and a cumulative dose of 0.001 mg/kg; assay type: functional, Artery; summary of the method: as §3
Rattus norvegicus [17] = experiment: Change in mean arterial pressure in anesthetized female rats at a dose of 0.003 mg/kg and a cumulative dose of 0.004 mg/kg; assay type: functional, Artery; summary of the method: as §3
Rattus norvegicus [18] = experiment: Change in mean arterial pressure in anesthetized female rats at a dose of 0.010 mg/kg and a cumulative dose of 0.014 mg/kg; assay type: functional, Artery; summary of the method: as §3
Rattus norvegicus [19] = experiment: Change in mean arterial pressure in anesthetized female rats at a dose of 0.030 mg/kg and a cumulative dose of 0.044 mg/kg; assay type: functional, Artery; summary of the method: as §3
Rattus norvegicus [20] = experiment: Change in heart rate in beats per minute in anesthetized female rats at a dose of 0.001 mg/kg and a cumulative dose of 0.001 mg/kg; assay type: functional; summary of the method: as §2
Rattus norvegicus [21] = experiment: Change in heart rate in beats per minute in anesthetized female rats at a dose of 0.010 mg/kg and a cumulative dose of 0.014 mg/kg; assay type: functional; summary of the method: as §2

SMILES: CCNC1=NC(=O)C2(CC(C)(C)Oc3ccc(F)cc32)N1 (stereo unspecified)
- Decrease (A10 [1]): 19%
- Decrease (A10 [2]): 24%
- Delta HR (Rattus norvegicus [3]): -0.4 beats min-1
- Delta HR (Rattus norvegicus [4]): 1.7 beats min-1
- Delta HR (Rattus norvegicus [5]): 38 beats min-1
- Delta MAP (Rattus norvegicus [6]): -7.1 mmHg
- Delta MAP (Rattus norvegicus [7]): -10.7 mmHg
- Delta MAP (Rattus norvegicus [8]): -28 mmHg
- Delta MAP (Rattus norvegicus [9]): -44.6 mmHg
- Delta HR (Rattus norvegicus [10]): 45.6 beats min-1

SMILES: CCOC1=NC(=O)C2(CC(C)(C)Oc3ccc(F)cc32)N1 (stereo unspecified)
- Decrease (A10 [2]): <5%
- Decrease (A10 [11]): 13%

SMILES: CCNC1=NC(=O)C2(CC(C)(C)Oc3ccc(C#N)cc32)N1 (stereo unspecified)
- Decrease (A10 [1]): 8%
- Decrease (A10 [2]): 25%

SMILES: CNC1=NC(=O)C2(CC(C)(C)Oc3ccc(F)cc32)N1 (stereo unspecified)
- Decrease (A10 [2]): 11%
- Decrease (A10 [11]): 14%

SMILES: CCOC1=NC(=O)C2(CC(C)(C)Oc3ccccc32)N1 (stereo unspecified)
- Decrease (A10 [11]): <5%

SMILES: CC(C)NC1=NC(=O)C2(CC(C)(C)Oc3ccc(C#N)cc32)N1 (stereo unspecified)
- Decrease (A10 [1]): <5%
- Decrease (A10 [2]): 10%

SMILES: CNC1=NC(=O)C2(CC(C)(C)Oc3ccc(Br)cc32)N1 (stereo unspecified)
- Decrease (A10 [1]): 22%
- Decrease (A10 [2]): 17%

SMILES: CNC1=NC(=O)C2(CC(C)(C)Oc3ccc(C#N)cc32)N1 (stereo unspecified)
- Decrease (A10 [1]): <5%
- Decrease (A10 [2]): 19%

SMILES: CCCNC1=NC(=O)C2(CC(C)(C)Oc3ccccc32)N1 (stereo unspecified)
- Decrease (A10 [2]): 7%

SMILES: CC(C)NC1=NC(=O)C2(CC(C)(C)Oc3ccc(Br)cc32)N1 (stereo unspecified)
- Decrease (A10 [1]): 5%
- Decrease (A10 [2]): 22%

SMILES: CSC1=NC(=O)C2(CC(C)(C)Oc3ccccc32)N1 (stereo unspecified)
- Decrease (A10 [11]): <5%

SMILES: CCCNC1=NC(=O)C2(CC(C)(C)Oc3ccc([N+](=O)[O-])cc32)N1 (stereo unspecified)
- Decrease (A10 [12]): 8%
- Decrease (A10 [13]): 19%
- Decrease (A10 [1]): 28%
- Delta HR (Rattus norvegicus [14]): 3.3 beats min-1
- Delta HR (Rattus norvegicus [15]): 31.8 beats min-1
- Delta MAP (Rattus norvegicus [16]): -19.8 mmHg
- Delta MAP (Rattus norvegicus [17]): -51.3 mmHg
- Delta MAP (Rattus norvegicus [18]): -66 mmHg
- Delta MAP (Rattus norvegicus [19]): -72 mmHg
- Delta HR (Rattus norvegicus [20]): 6.8 beats min-1
- Delta HR (Rattus norvegicus [21]): 3.8 beats min-1

SMILES: CCCNC1=NC(=O)C2(CC(C)(C)Oc3ccc(Br)cc32)N1 (stereo unspecified)
- Decrease (A10 [13]): 12%
- Decrease (A10 [1]): 28%
- Delta HR (Rattus norvegicus [3]): 44.9 beats min-1
- Delta HR (Rattus norvegicus [4]): 25.6 beats min-1
- Delta HR (Rattus norvegicus [5]): 46.3 beats min-1
- Delta MAP (Rattus norvegicus [6]): -25.6 mmHg
- Delta MAP (Rattus norvegicus [7]): -56.7 mmHg
- Delta MAP (Rattus norvegicus [8]): -70.1 mmHg
- Delta MAP (Rattus norvegicus [9]): -70.6 mmHg
- Delta HR (Rattus norvegicus [10]): 92.8 beats min-1

SMILES: CCCNC1=NC(=O)C2(CC(C)(C)Oc3ccc(C#N)cc32)N1 (stereo unspecified)
- Decrease (A10 [13]): <5%
- Decrease (A10 [1]): 21%
- Decrease (A10 [2]): 27%
- Delta HR (Rattus norvegicus [3]): 13.8 beats min-1
- Delta HR (Rattus norvegicus [4]): 19.2 beats min-1
- Delta HR (Rattus norvegicus [5]): 29.8 beats min-1
- Delta MAP (Rattus norvegicus [6]): -23.6 mmHg
- Delta MAP (Rattus norvegicus [7]): -50.8 mmHg
- Delta MAP (Rattus norvegicus [8]): -66.2 mmHg
- Delta MAP (Rattus norvegicus [9]): -70 mmHg
- Delta HR (Rattus norvegicus [10]): 39.2 beats min-1

SMILES: CC(C)NC1=NC(=O)C2(CC(C)(C)Oc3ccc(F)cc32)N1 (stereo unspecified)
- Decrease (A10 [2]): 5%
- Decrease (A10 [11]): 22%

SMILES: CCCSC1=NC(=O)C2(CC(C)(C)Oc3ccc(Br)cc32)N1 (stereo unspecified)
- Decrease (A10 [1]): 6%
- Decrease (A10 [2]): 15%

SMILES: CSC1=NC(=O)C2(CC(C)(C)Oc3ccc(Br)cc32)N1 (stereo unspecified)
- Decrease (A10 [1]): 6%
- Decrease (A10 [2]): 27%

SMILES: CC(C)(C)CNC1=NC(=O)C2(CC(C)(C)Oc3ccccc32)N1 (stereo unspecified)
- Decrease (A10 [11]): 7%

SMILES: CCCNC1=NC(=O)C2(CC(C)(C)Oc3ccc(F)cc32)N1 (stereo unspecified)
- Decrease (A10 [1]): 10%
- Decrease (A10 [2]): 17%

SMILES: CCSC1=NC(=O)C2(CC(C)(C)Oc3ccc(C#N)cc32)N1 (stereo unspecified)
- Decrease (A10 [2]): 6%
- Decrease (A10 [11]): 24%

SMILES: CSC1=NC(=O)C2(CC(C)(C)Oc3ccc(C#N)cc32)N1 (stereo unspecified)
- Decrease (A10 [2]): 5%
- Decrease (A10 [11]): 25%

SMILES: CCSC1=NC(=O)C2(CC(C)(C)Oc3ccc(Br)cc32)N1 (stereo unspecified)
- Decrease (A10 [12]): 7%
- Decrease (A10 [13]): 11%
- Decrease (A10 [1]): 18%
- Delta HR (Rattus norvegicus [3]): 15.5 beats min-1
- Delta HR (Rattus norvegicus [4]): 29 beats min-1
- Delta HR (Rattus norvegicus [5]): 16.5 beats min-1
- Delta MAP (Rattus norvegicus [6]): -2.5 mmHg
- Delta MAP (Rattus norvegicus [7]): -16.3 mmHg
- Delta MAP (Rattus norvegicus [8]): -21.5 mmHg
- Delta MAP (Rattus norvegicus [9]): -25 mmHg
- Delta HR (Rattus norvegicus [10]): 17.5 beats min-1

SMILES: CCOC1=NC(=O)C2(CC(C)(C)Oc3ccc(Br)cc32)N1 (stereo unspecified)
- Decrease (A10 [1]): 5%
- Decrease (A10 [2]): 20%

SMILES: CC(C)NC1=NC(=O)C2(CC(C)(C)Oc3ccccc32)N1 (stereo unspecified)
- Decrease (A10 [11]): 13%

SMILES: CCCSC1=NC(=O)C2(CC(C)(C)Oc3ccc(C#N)cc32)N1 (stereo unspecified)
- Decrease (A10 [1]): <5%
- Decrease (A10 [2]): 17%

SMILES: CSC1=NC(=O)C2(CC(C)(C)Oc3ccc([N+](=O)[O-])cc32)N1 (stereo unspecified)
- Decrease (A10 [13]): 8%
- Decrease (A10 [1]): 11%
- Decrease (A10 [2]): 16%

SMILES: CSC1=NC(=O)C2(CC(C)(C)Oc3ccc(F)cc32)N1 (stereo unspecified)
- Decrease (A10 [2]): 9%
- Decrease (A10 [11]): 27%

SMILES: CCNC1=NC(=O)C2(CC(C)(C)Oc3ccc([N+](=O)[O-])cc32)N1 (stereo unspecified)
- Decrease (A10 [12]): 9%
- Decrease (A10 [13]): 13%
- Decrease (A10 [1]): 28%

SMILES: CC1(C)Oc2ccc(C#N)cc2C(N2CCCC2=O)C1O (stereo unspecified) [CROMAKALIM]
- Decrease (A10 [1]): <5%
- Decrease (A10 [2]): 22%
- Delta HR (Rattus norvegicus [3]): 33.8 beats min-1
- Delta HR (Rattus norvegicus [4]): 53.4 beats min-1
- Delta HR (Rattus norvegicus [5]): 65.6 beats min-1
- Delta MAP (Rattus norvegicus [6]): -14.7 mmHg
- Delta MAP (Rattus norvegicus [7]): -22.6 mmHg
- Delta MAP (Rattus norvegicus [8]): -36.1 mmHg
- Delta MAP (Rattus norvegicus [9]): -52.7 mmHg
- Delta HR (Rattus norvegicus [10]): 63 beats min-1

SMILES: CCNC1=NC(=O)C2(CC(C)(C)Oc3ccc(Br)cc32)N1 (stereo unspecified)
- Decrease (A10 [1]): 26%
- Decrease (A10 [2]): 19%

SMILES: CNC1=NC(=O)C2(CC(C)(C)Oc3ccc([N+](=O)[O-])cc32)N1 (stereo unspecified)
- Decrease (A10 [12]): <5%
- Decrease (A10 [13]): 15%
- Decrease (A10 [1]): 38%
